What was measured:
Lacticaseibacillus casei = experiment: Inhibition of dTMP synthetase in the absence of CH2-H4 folate Lactobacillus casei; type: functional
[1] = system: Thymidylate synthase (Lactobacillus casei); experiment: Rate constant for the inactivation of DTMP synthetase in the presence of cofactor CH2-H4 folate
S49 [2] = experiment: Reduction of deoxy-[…] pool after 1 hour incubation in S-49 cells(2 X 10e 5) at a concentration of 16.5 uM; type: functional, Mus musculus
How it was run: (§1)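 Mouse lymphoma S-49 suspension cultures at 2 × 10^5 cells/mL in DMEM with 10% heat-inactivated horse serum, 37 °C, exposed to 16.5 μM drug; dATP, dCTP, dGTP, dTTP pool sizes measured at 1 h (dTTP also 4 h), expressed as percent of original value.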

S49 [3] = experiment: Reduction of deoxy-Adenosinetriphosphate pool after 1 hour incubation in S-49 cells(2 X 10e 5) at a concentration of 16.5 uM; type: functional, Mus musculus; how it was run: as §1
S49 [4] = experiment: Reduction of deoxy-Cytidinetriphosphate pool after 1 hour incubation in S-49 cells(2 X 10e 5) at a concentration of 16.5 uM; type: functional, Mus musculus; how it was run: as §1
S49 [5] = experiment: Reduction of deoxy-Thymidinetriphosphate pool after 1 hour incubation in S-49 cells(2 X 10e 5) at a concentration of 16.5 uM; type: functional, Mus musculus; how it was run: as §1
S49 [6] = experiment: The growth inhibition of S-49 mouse lymphoma cells; type: functional, cell-based
How it was run: (§2)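 S-49 or thymidine kinase-deficient S-49/TK⁻ cells in 1 mL DMEM with 10% heat-inactivated horse serum plus inhibitor, 37 °C, 10% CO2, 72 h; cell density counted daily by Coulter counter; EC50 = concentration halving growth rate relative to untreated controls.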

L5178Y = experiment: The growth inhibition of L5178Y cell line; type: functional, cell-based; details: Mus musculus
S49 [7] = experiment: Reduction of deoxy-Thymidinetriphosphate pool after 4 hour incubation in S-49 cells(2 X 10e 5) at a concentration of 16.5 uM; type: functional, Mus musculus; how it was run: as §1
P815 = experiment: The growth inhibition of P815 cell line; type: functional, cell-based; details: Mus musculus
S49 [8] = experiment: The growth inhibition of thymidine kinase deficient S-49 cells; type: functional, cell-based; details: Mus musculus; how it was run: as §2

Structure (SMILES): O=c1[nH]c(=O)n([C@@H]2O[C@H](COP(=O)(O)O)[C@@H](O)[C@@H]2F)cc1F
- Ki (Lacticaseibacillus casei): 3.3 µM

Structure (SMILES): O=c1ccn([C@H]2C[C@H](O)[C@@H](COP(=O)(O)O)O2)c(=O)[nH]1 [DEOXYURIDINE MONOPHOSPHATE]
- Ki (Lacticaseibacillus casei): 2.3 µM

Structure (SMILES): O=c1[nH]c(=O)n([C@H]2C[C@H](O)[C@@H](COP(=O)(O)O)O2)cc1Cl
- Ki (Lacticaseibacillus casei): 0.19 µM

Structure (SMILES): O=c1[nH]c(=O)n([C@H]2O[C@@H](CO)[C@H](O)[C@H]2F)cc1F
- Rate constant [1]: 2.4 min⁻¹
- Decrease (S49 [2]): < 20%
- Decrease (S49 [3]): 90%
- Increase (S49 [4]): 172%
- Decrease (S49 [5]): 80%
- EC50 (S49 [6]): 3.3 µM
- EC50 (L5178Y): 3.8 µM
- Decrease (S49 [7]): 40%
- EC50 (P815): 2.6 µM
- EC50 (S49 [8]): 400 µM

From ChEMBL document CHEMBL1122268, “Mechanism of action of 2',5-difluoro-1-arabinosyluracil” (J Med Chem, 1983)
